# In ChEMBL document CHEMBL4513216, “Probing the Open Global Health Chemical Diversity Library for Multistage-Active Starting Points for Next-Generation Antimalarials” (ACS Infect Dis, 2020):
# Experiment: Toxicity liver stage against HepG2, at 10uM
# Format: cell-based
# Set-up: test concentration 10 uM, cell line HepG2-A16-CD81EGFP
# Conditions: human, HepG2-A16-CD81EGFP cells; read-out: INHIBITION
# Method in brief: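 Uninfected HepG2-A16-CD81EGFP cells, 3 × 10^3 per well, 1536-well, plated on prespotted compound at 10 μM final, parasite-free screening media added to match infected plates; puromycin 10 μM positive, DMSO 0.5% negative; run in parallel with 48 h PbLuc assay at 37 °C, 5% CO2; viability by CellTiter-Glo luminescence, normalized to controls.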
row,SMILES,cytotoxicity at 10 µM
1,O=C(c1ccc(Cl)cc1)N1CCC2(C1)C(=O)Nc1ccccc12 (stereo unspecified),1.91%
2,CC(C)c1nc2c(n1C)CCN(CC(=O)Nc1nccs1)C2,1.88%
3,O=C(NCc1ccccc1)N1C[C@@H]2C[C@H](C(=O)N3CCCC3)[C@H](C1)O2,8.46%
4,COc1ccc(-n2c(SCC(=O)O)nnc2-c2cn[nH]c2)cc1,-4.59%
5,O=C(O)c1csc(S(=O)(=O)Nc2cccc(OCC(F)(F)F)c2)c1,-13.1%
6,O=C(CCCN1CCCCC1)N1CCC(c2nnc[nH]2)CC1,-7.92%
7,Cc1ccc(CN(C(=O)c2cccc(NC(N)=O)c2)C2CC2)o1,2.69%
8,CC(C)OCCCNS(=O)(=O)c1ccc2c(c1)NC(=O)C(C)O2 (stereo unspecified),0.893%
9,Cc1cc(C)c(CNC(=O)NCc2ccncc2)c(=O)[nH]1,-5.59%
10,Cc1cc(C(=O)N(C)C)nc(C2(C)CCCN2c2ccccc2)n1 (stereo unspecified),4.89%
11,CCn1ncc(CN(C)C(=O)c2ccn(C)n2)c1C,6.5%
12,Cc1noc(C)c1CN(C)Cc1nc(N)c2ccccc2n1,8.85%
13,Fc1ccccc1C1(CNC2CCOC3(CCOCC3)C2)CCCC1 (stereo unspecified),-1.53%
14,Cc1ccc(-c2cn3c(n2)CO[C@@H](CNCc2nccs2)C3)cc1,-7.31%
15,CCn1ccnc1CN1CCCn2nc(CNC(=O)C3CCC3)cc2C1,-7.79%
16,CCC12CN3CC(C)(CN(C1)C3c1[nH]c(=O)[nH]c(=O)c1C)C2=O (stereo unspecified),6.35%
17,CCN(CC)S(=O)(=O)NCCc1cc(C)ccc1OC,-2.64%
18,CCN(Cc1noc(C2CC2)n1)C(=O)c1onc2ccccc12,1.61%
19,COc1ccc(-c2nccn2CC(O)CN2CCCC2)c(F)c1 (stereo unspecified),2.87%
20,Cc1nc(=O)c2ccccc2n1C1=CCN(CC(=O)NC(C)C)CC1,-7.99%
21,COCCOCC(=O)N1CCC(O)(c2ccc3nc(C)ccc3c2)CC1,-1.01%
22,CCN(CC)Cc1nc2c(o1)CN(C(=O)c1ccncc1F)C2,-109%
23,Cc1cnc(N2C(=O)CSC2c2ccc(F)cc2)s1 (stereo unspecified),-2.92%

row,SMILES,cytotoxicity at 10 µM
1,CC(C)(C)c1nnc(CN2CCN(C(=O)CC3CCCCC3)CC2)o1,15.3%
2,O=C(N1CCOCC1)N1CCc2ncnc(NC3CC3)c2CC1,-20.9%
3,CC(C)CNC(=O)[C@H]1CCS(=O)(=O)[C@@H]2CN(Cc3cccc(Cl)c3)C[C@H]12,-7.06%
4,CCN(CC)Cc1ccc(CNC(=O)C(C)(C)n2cc(Br)cn2)cc1,33.6%
5,CCc1c(C)n(C)c2nc3ccccc3n2c1=O,5.94%
6,c1cnc(N2CCCn3nnc(COCC4CC4)c3C2)nc1,-4.97%
7,CCN1CC(COC(=O)c2cc(C)nn2CC)CC1=O (stereo unspecified),-3.37%
8,CN1CCc2onc(CNc3ncccn3)c2C1,1.58%
9,CNc1ncc(CN(C)C(=O)c2ccc(C3CCCO3)s2)cn1 (stereo unspecified),10.2%
10,CCCOc1ccc(CNCCn2cccn2)cc1,9.66%
11,CC(NC(=O)NCc1ccccc1Cl)c1ccccn1 (stereo unspecified),-11.1%
12,COCC(C)N(C)C(=O)NC1CCN(c2ncccn2)CC1 (stereo unspecified),-12.5%
13,COc1ccc2nc(NC(=O)c3c(C(=O)O)cnn3C)sc2c1,7.19%
14,CC1N(CC2CC2)C(=O)COC12CCN(C(=O)c1cnccn1)CC2 (stereo unspecified),-2.57%
15,CC(C)[C@]1(O)CN(C(=O)COCC(N)=O)C[C@H]1C,7.37%
16,Cc1sc2nc(C(F)(F)F)nc(N3CCC(NS(C)(=O)=O)CC3)c2c1C,-17%
17,CN1Cc2cc(F)ccc2N(CC(C)(C)O)CCC1=O,-2.02%
18,Fc1cc(F)cc(CN2CCC(c3cc4ncccc4cn3)CC2)c1,-1.13%
19,CCn1cc(CN(C)C(=O)C(c2ccccc2C)N(C)C)cn1 (stereo unspecified),0.0381%
20,CCOCCSc1nnc(-c2cn(CC)nc2OCC)n1C,-3.81%
21,COCC(=O)NCC(Cc1cccc(F)c1)n1cccc1 (stereo unspecified),2.55%
22,CC1Cc2ccccc2N1C(=O)Cn1nc(-c2cccs2)cc(N)c1=O (stereo unspecified),-10.6%
23,CCCOCCN1CCN(c2ncnc3[nH]ccc23)CC1,-6.67%

row,SMILES,cytotoxicity at 10 µM
1,CCC(CO)N(Cc1ccco1)C(=O)c1ccccc1SC (stereo unspecified),6.41%
2,CC(NC(=O)CCN1CCOC1=O)(c1ccccc1)c1ccccc1,-10%
3,CCC(CC)(CNC(C)=O)NC(C)c1ccccc1 (stereo unspecified),4.99%
4,O=C(c1cccn1Cc1cccs1)N1CCN2CCCCC2C1 (stereo unspecified),-7.42%
5,Cc1ccc(CNC(=O)CN(C)CC2CCN(CCO)CC2)s1,9.83%
6,CCN(CC)S(=O)(=O)N1C[C@@H](O)[C@H](Oc2cccc(F)c2)C1,9.73%
7,Cc1cc(CC(=O)NCC(O)COc2ccc(F)c(F)c2)no1 (stereo unspecified),-5.03%
8,O=C(CN(Cc1cccc(F)c1)CC1CCCO1)N1CCCC1 (stereo unspecified),-7.29%
9,CNc1nc(CNC(=O)Nc2cccc(-c3nnco3)c2)cs1,-5.26%
10,CCC1CN(CC(=O)Nc2cc(C)nn2C)CCO1 (stereo unspecified),1.14%
11,CN(CCCc1n[nH]c(N)c1C#N)C(=O)NC1CC1,5.85%
12,CCCN1CCC(Cc2noc(-c3ncccc3C)n2)CC1,0.0119%
13,O=C(CCn1cc(Cl)cn1)N1CCC2(CC1)[C@H](O)C[C@@H]2OCCO,19.6%
14,COCCCNC(=O)c1cn(C(C)C)cc2c(=O)[nH]nc1-2,-4.45%
15,CC(C)c1ccc(O)c(C(=O)NC2CCN(c3ncccn3)CC2)c1,9.81%
16,Cc1cnc(C(=O)N2C[C@H]3CN(Cc4cccs4)C[C@H]3C2)cn1,-148%
17,O=C(c1ccnnc1)N1C[C@@H](OCc2cccnc2)[C@H]2OCCC[C@H]21,5.03%
18,CC(C)c1nc(CN2CCN(CC3CCCO3)CC2)cs1 (stereo unspecified),-1.52%
19,CC(C)C[C@@H](N)C(=O)N(C)Cc1csc(C(C)C)n1,-127%
20,CC(C)CN1CCC2(CCN(CC3CC3)CC2)C1=O,7.37%
21,COCCN1C[C@@H]2CC[C@H]1CN(Cc1ccc3ccccc3n1)C2,-11.3%
22,CC(NC(=O)c1cccnc1N(C)C)c1ccccc1Br (stereo unspecified),17.7%
23,O=C(CCCOc1cccc(F)c1)N1CCCC(n2cncn2)C1 (stereo unspecified),-13.2%

row,SMILES,cytotoxicity at 10 µM
1,CC(c1ccncn1)N(C)Cc1cc(O)c2cc(F)ccc2n1 (stereo unspecified),-2%
2,COc1ccc(-c2noc(CNC(C)Cn3cccn3)n2)c(OC)c1 (stereo unspecified),-0.144%
3,Cc1cc(C)n(Cc2cc(C(=O)N3CCCC3c3ccccn3)n[nH]2)n1 (stereo unspecified),0.739%
4,O=C(c1cc(Cl)c2c(c1)OCCCO2)N(CC1CCOC1)C1CC1 (stereo unspecified),-4.09%
5,CCc1nc(N2CCCC(CCCOC)C2)c2cnn(C)c2n1 (stereo unspecified),6.46%
6,CNS(=O)(=O)c1cccc(C(C)NCc2cccc(C)c2C)c1 (stereo unspecified),9.44%
7,CN(C)c1ccc(C(=O)N2CCN(CC(O)C(C)(C)C)CC2)nn1 (stereo unspecified),-19.2%
8,CC(NC(=O)NCCN1CCCC1)c1nncn1C (stereo unspecified),-5.68%
9,O=C(CCc1nccs1)N1CCN(c2ccccc2F)CC1,-9.42%
10,O=C(NCCCO)c1cc(-c2cc[nH]n2)n2ccccc12,14.3%
11,COCCN(C)C(=O)c1nc2c(s1)CCCN2C(=O)C1CC1,-143%
12,Cc1cc(CN2CC[C@H]3OCC[C@@]3(C(=O)N3CCOCC3)C2)no1,7.93%
13,CC(C)C(CCO)NC(=O)Nc1ccc(-c2csnn2)cc1 (stereo unspecified),-10%
14,CC(c1nnc(-c2ccccc2)o1)N1CCc2cncnc2C1 (stereo unspecified),8.59%
15,O=C(Cn1nc2c(cc1=O)CSCC2)NC(Cc1ccccc1)C(=O)O (stereo unspecified),-10.1%
16,Cn1cc(CN2CCCN(C(=O)c3cc(Cl)cn3C)CC2)cn1,-1.63%
17,Cc1n[nH]cc1CNc1ccc2c(c1)CN(C(=O)OC(C)(C)C)CC2,14.9%
18,CN1C(=O)C(c2ccccc2)CC12CCN(CCOCCO)CC2 (stereo unspecified),39.8%
19,O=C(c1cccnc1)N1CCC2(CC1)CCN(c1ccsc1)C2=O,6.84%
20,Cn1cncc1CN1CCCC1c1cncc(Oc2ccc(F)cc2)n1 (stereo unspecified),-17.3%
21,COc1ccc(C(=O)NCC(C)(O)CCc2ccccc2)cc1 (stereo unspecified),-7.39%
22,FC(F)(F)Cn1ccnc1CN1CCOC(Cn2cccn2)C1 (stereo unspecified),0.0962%
23,CCc1nnc(CNC2CCCN(Cc3noc(C4CC4)n3)C2)o1 (stereo unspecified),-5.46%

row,SMILES,cytotoxicity at 10 µM
1,COc1ccc(CN2CC(O)CN(C(=O)c3ccccc3)CC2=O)cc1 (stereo unspecified),0.331%
2,O=C(c1cccnc1)N1CCC2(CC1)COCCN(c1ncccn1)C2,2.66%
3,CCN(CCO)C(=O)C1CCC(=O)N(Cc2cccc(OC)c2)C1 (stereo unspecified),-9.49%
4,COCCCNC1CCCN(c2ccc(C)nn2)C1 (stereo unspecified),-9.9%
5,CC(=O)N1CCCN(C(=O)c2ccn(-c3cccc(Cl)c3)n2)CC1,-1.37%
6,CCc1nc(CCNC(=O)Nc2cc(C(N)=O)ccc2OC)cs1,1.43%
7,O=C(C1CC=CC1)N1CC[C@@H]2O[C@@H](COCC3CCOCC3)CC[C@@H]21,5.51%
8,Cc1nnc(CN(Cc2ccc3c(c2)OCO3)C2CCC(C)CC2)o1 (stereo unspecified),-1.89%
9,CC(=O)N1CCN(C(=O)c2[nH]nnc2Nc2ccccc2F)CC1,2.1%
10,OC(COCc1ccccc1F)CN1CCC(Cn2cccn2)CC1 (stereo unspecified),-10.2%
11,CC(C)c1nccc(N2CCN(CC(=O)N3CCOCC3)CC2)n1,-8.68%
12,Cc1occc1C(=O)Nc1ccnc(OC2CCOC2)c1 (stereo unspecified),-12.8%
13,CC(C)CCc1n[nH]c(C(=O)O)c1I,-1.93%
14,O=C1C(Nc2ccc3nccnc3n2)CCN1c1ccccc1 (stereo unspecified),0.562%
15,CC(C)CCN1C[C@@H]2C[C@H](C(=O)Nc3ccccc3)[C@H](C1)O2,-7.99%
16,Cc1cc(CCC(N)=O)cc(C2CCCN2Cc2ccccn2)n1 (stereo unspecified),-16.7%
17,Cc1cccc(C(=O)NC2CCN(c3cnn(C)c3)C2=O)c1C (stereo unspecified),-1.2%
18,CNC(=O)c1cnc2n1CCN(Cc1cccnc1)C2,8.88%
19,CN(C)[C@@H]1CN(C(=O)c2ccc(C#N)cc2)[C@@H]2CCCO[C@H]12,-146%
